Calls of active or inactive are those of the source. The rule behind the calls is not given here.
Legend:
[1] = Cytotoxicity against human U373 cells after 72 hrs by MTT assay; format: functional, cell-based, U-373MG ATCC; details: U373 MG
In short: (§1)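 Cells plated at 10,000 to 40,000 cells/mL, depending on cell type, and incubated 24 h before treatment. Growth was read after 72 h culture with or without compound. MTT reduction to formazan by living cells was read by spectrophotometry at 570 nm with a 630 nm reference. IC50 growth inhibitory concentrations were derived. NHDF and Wi38 are normal human fibroblasts.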

A549 = test: Cytotoxicity against human A549 cells after 72 hrs by MTT assay; format: functional, cell-based; details: A549, 72 h; in short: as §1
PC-3 = test: Cytotoxicity against human PC3 cells after 72 hrs by MTT assay; format: functional, cell-based; details: PC-3, 72 h; in short: as §1
U-373MG ATCC = test: Cytotoxicity against human apoptosis-resistant U373 cells at 5 uM after 2 hrs by computer-assisted phase contrast microscopy; format: functional, cell-based
In short: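 U373 glioblastoma cells were cultured with or without 5 μM compound. Morphology was followed by quantitative computer-assisted phase-contrast videomicroscopy at 100x and 400x magnification over about 2 h after compound addition, to tell cytotoxic from cytostatic effects.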

[2] = Cytotoxicity against human WI38 cells after 72 hrs by MTT assay; format: cell-based; details: wi-38, 72 h; in short: as §1
NHDF = test: Cytotoxicity against human NHDF cells after 72 hrs by MTT assay; format: cell-based; in short: as §1

**Q.** With `COc1ccc(C2CNC3=C2C(=O)c2c4c(cn2S(=O)(=O)c2ccc(C)cc2)CCN=C34)cc1` (stereo unspecified) as the molecule, how does the IC50 [1] read?
**A.** 30.5 µM

**Q.** What about the IC50 (A549) of the same molecule?
**A.** 25.9 µM

**Q.** What about the IC50 (PC-3) of the same molecule?
**A.** 20.5 µM

**Q.** What does the source list for `COc1ccc(-c2c[nH]c3c2C(=O)c2c(CCN)cn(S(=O)(=O)c4ccc(C)cc4)c2C3=O)cc1`?
**A.** Activity (U-373MG ATCC): Active; Activity [2]: Toxic; Activity (NHDF): Toxic; IC50 [1]: 3.2 µM; IC50 (A549): 4.1 µM; IC50 (PC-3): 4.2 µM

**Q.** For `COc1ccc(C2CNC3=C2C(=O)c2ccn(S(=O)(=O)c4ccc(C)cc4)c2C3=O)cc1` (stereo unspecified), which IC50 [1] is on record?
**A.** 47.2 µM

**Q.** And the IC50 (A549)?
**A.** 35.4 µM

**Q.** What about the IC50 (PC-3) of the same molecule?
**A.** 37.5 µM

**Q.** What does the source list for `COc1ccc(-c2c[nH]c3c2C(=O)c2c4c(cn2S(=O)(=O)c2ccc(C)cc2)CCN=C34)cc1`?
**A.** IC50 [1]: 41.4 µM; IC50 (A549): 3.1 µM; IC50 (PC-3): > 100 µM

**Q.** With `COc1ccc(-c2c[nH]c3c2-c2nccc4c[nH]c(c24)C3=O)cc1` as the molecule, how does the IC50 [1] read?
**A.** 97.8 µM

**Q.** And the IC50 (A549)?
**A.** 80.6 µM

**Q.** What about the IC50 (PC-3) of the same molecule?
**A.** 88.8 µM

**Q.** With `O=C1c2cc[nH]c2C(=O)c2c(-c3ccc(O)cc3)c[nH]c21` as the molecule, how does the IC50 [1] read?
**A.** 37 µM

**Q.** And the IC50 (A549)?
**A.** 74.5 µM

**Q.** What about the IC50 (PC-3) of the same molecule?
**A.** > 100 µM

**Q.** Which results are given for `O=C1c2[nH]cc3c2C(=NCC3)c2c(-c3ccc(O)cc3)c[nH]c21` [TSITSIKAMMAMINE A]?
**A.** IC50 [1]: 18.1 µM; IC50 (A549): 15.6 µM; IC50 (PC-3): 23 µM

**Q.** For `COc1ccc(C(O)CNC2=CC(=O)c3ccn(S(=O)(=O)c4ccc(C)cc4)c3C2=O)cc1` (stereo unspecified), which IC50 [1] is on record?
**A.** 29.2 µM

**Q.** What about the IC50 (A549) of the same molecule?
**A.** > 100 µM

**Q.** And the IC50 (PC-3)?
**A.** > 100 µM

**Q.** What does the source list for `COc1ccc(-c2c[nH]c3c2C(=O)c2c(c(CCN)cn2S(=O)(=O)c2ccc(C)cc2)C3=O)cc1`?
**A.** Activity [2]: Non-toxic; Activity (NHDF): Non-toxic; IC50 [1]: 8.5 µM; IC50 (A549): 11.2 µM; IC50 (PC-3): 31.3 µM

**Q.** With `COc1ccc(-c2c[nH]c3c2C2=NCCc4cn(S(=O)(=O)c5ccc(C)cc5)c(c42)C3=O)cc1` as the molecule, how does the IC50 [1] read?
**A.** 57.4 µM

**Q.** What about the IC50 (A549) of the same molecule?
**A.** 15.4 µM

**Q.** What about the IC50 (PC-3) of the same molecule?
**A.** > 100 µM

**Q.** For `COc1ccc(-c2c[nH]c3c2C(=O)c2[nH]cc4ccnc-3c24)cc1`, which IC50 [1] is on record?
**A.** > 100 µM

**Q.** What about the IC50 (A549) of the same molecule?
**A.** > 100 µM

**Q.** What about the IC50 (PC-3) of the same molecule?
**A.** > 100 µM

**Q.** With `O=C1C2=C(N=CC2c2ccc(O)cc2)C(=O)c2[nH]ccc21` (stereo unspecified) as the molecule, how does the IC50 [1] read?
**A.** > 100 µM

**Q.** And the IC50 (A549)?
**A.** > 100 µM

**Q.** And the IC50 (PC-3)?
**A.** > 100 µM

**Q.** Which IC50 [1] does the source give for `COc1ccc(-c2c[nH]c3c2C(=O)c2[nH]cc4c2C3=NCC4)cc1` here?
**A.** 4.1 µM

**Q.** What about the IC50 (A549) of the same molecule?
**A.** 38.1 µM

**Q.** And the IC50 (PC-3)?
**A.** 55.7 µM

**Q.** Which results are given for `COc1ccc(C2CNC3=C2C(=O)c2c(ccn2S(=O)(=O)c2ccc(C)cc2)C3=O)cc1` (stereo unspecified)?
**A.** IC50 [1]: 51.9 µM; IC50 (A549): 52.4 µM; IC50 (PC-3): 33.7 µM

**Q.** With `COc1ccc(-c2c[nH]c3c2C(=O)c2c(ccn2S(=O)(=O)c2ccc(C)cc2)C3=O)cc1` as the molecule, how does the IC50 [1] read?
**A.** 48.2 µM

**Q.** And the IC50 (A549)?
**A.** 41.3 µM

**Q.** And the IC50 (PC-3)?
**A.** 48.2 µM

**Q.** With `COc1ccc(-c2c[nH]c3c2C(=O)c2[nH]ccc2C3=O)cc1` as the molecule, how does the IC50 [1] read?
**A.** > 100 µM

**Q.** What about the IC50 (A549) of the same molecule?
**A.** > 100 µM

**Q.** And the IC50 (PC-3)?
**A.** > 100 µM

**Q.** For `COc1ccc(C(O)CNC2=CC(=O)c3c(ccn3S(=O)(=O)c3ccc(C)cc3)C2=O)cc1` (stereo unspecified), which IC50 [1] is on record?
**A.** 56.4 µM

**Q.** What about the IC50 (A549) of the same molecule?
**A.** 70.2 µM

**Q.** What about the IC50 (PC-3) of the same molecule?
**A.** 37.3 µM

**Q.** With `COc1ccc(C2CNC3=C2C2=NCCc4cn(S(=O)(=O)c5ccc(C)cc5)c(c42)C3=O)cc1` (stereo unspecified) as the molecule, how does the IC50 [1] read?
**A.** 18.3 µM

**Q.** What about the IC50 (A549) of the same molecule?
**A.** 9.7 µM

**Q.** And the IC50 (PC-3)?
**A.** 20.5 µM

**Q.** What does the source list for `O=C1c2[nH]cc3c2C(=NCC3)c2[nH]cc(-c3ccc(O)cc3)c21`?
**A.** IC50 [1]: 62.2 µM; IC50 (A549): 35.2 µM; IC50 (PC-3): 63.7 µM

**Q.** Which IC50 [1] does the source give for `COc1ccc(C2C=NC3=C2C(=O)c2cc[nH]c2C3=O)cc1` (stereo unspecified) here?
**A.** 7.6 µM

**Q.** And the IC50 (A549)?
**A.** 7.8 µM

**Q.** What about the IC50 (PC-3) of the same molecule?
**A.** > 100 µM

**Q.** Which results are given for `COc1ccc(-c2c[nH]c3c2C(=O)c2ccn(S(=O)(=O)c4ccc(C)cc4)c2C3=O)cc1`?
**A.** IC50 [1]: > 100 µM; IC50 (A549): 77.6 µM; IC50 (PC-3): 24.6 µM

**Q.** With `COc1ccc(-c2c[nH]c3c2C2=NCCc4c[nH]c(c42)C3=O)cc1` as the molecule, how does the IC50 [1] read?
**A.** > 100 µM

**Q.** What about the IC50 (A549) of the same molecule?
**A.** > 100 µM

**Q.** What about the IC50 (PC-3) of the same molecule?
**A.** > 100 µM
